From ChEMBL document CHEMBL1139836, “Development of orally bioavailable and CNS penetrant biphenylaminocyclopropane carboxamide bradykinin B1 receptor antagonists” (J Med Chem, 2007) come the findings set out here.

The test system of one data set is Rhesus monkey. Put plainly: Antidepressor effect in iv dosed rhesus monkey measured as blockade of DAK-induced blood pressure response. The class given is functional, Macaca mulatta. The procedure, abridged: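 Conscious rhesus monkeys primed with LPS 20 µg/kg iv and given 2 h equilibration. Baseline depressor response to des-Arg10-kallidin 0.3 µg/kg iv measured twice. Antagonist given as rising iv bolus doses of 3, 10, 30 and 100 µg/kg, each 5 min before a DAK challenge, with the fall in mean arterial pressure recorded. Plasma sampled 2 min after each dose. Crossover against vehicle, n = 3.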

Data set [1] has as its target T1, B1 bradykinin receptor (Homo sapiens, UniProt P46663).
T1 sequence (P46663 whole entry): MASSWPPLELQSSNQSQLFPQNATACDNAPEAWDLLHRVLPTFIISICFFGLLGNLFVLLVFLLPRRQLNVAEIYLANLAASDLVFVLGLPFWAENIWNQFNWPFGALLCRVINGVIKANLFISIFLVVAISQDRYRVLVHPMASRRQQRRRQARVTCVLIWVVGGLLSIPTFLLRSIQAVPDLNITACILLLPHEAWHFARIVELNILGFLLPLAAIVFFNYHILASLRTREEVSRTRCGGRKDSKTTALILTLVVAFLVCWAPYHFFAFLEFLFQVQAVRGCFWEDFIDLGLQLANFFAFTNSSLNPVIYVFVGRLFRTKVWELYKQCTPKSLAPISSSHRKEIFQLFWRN
Put plainly: Plasma concentration in hB1 knock-in-mouse at 6 mg/kg, po after 1 hr. The class given is ADME, organism-based. Set-up: dose 6 mg/kg, route oral. The essentials:
(§1)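 hB1 knock-in mice with CFA paw inflammation, dosed po at 6, 20 or 60 mg/kg in 0.5% methylcellulose with 10 mg/mL malic acid, pH 4. Plasma collected 60 min after dosing, following behavioural testing.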

Data set [2] has as its target T1, B1 bradykinin receptor. Put plainly: Plasma concentration in hB1 knock-in-mouse at 20 mg/kg, po after 1 hr. Set-up: dose 20 mg/kg, route oral. It counts as ADME, organism-based. The procedure, abridged:
as §1

Data set [3] has as its target T1, B1 bradykinin receptor. Put plainly: Plasma concentration in hB1 knock-in-mouse at 60 mg/kg, po after 1 hr. The class given is ADME, organism-based. Details: dose 60 mg/kg, route oral. The essentials:
as §1

Data set [4] concerns Liver microsomes. Put plainly: Stability in rat liver microsomes. The class given is ADME, Microsome. (Liver microsomes are vesicles of endoplasmic reticulum, rich in cytochrome P450 enzymes.)
Data set [5] can be described thus: Stability in dog liver microsomes. The class given is ADME, Canis lupus familiaris, Microsome.
A short description of data set [6]: Stability in monkey liver microsomes. It counts as ADME, Macaca mulatta, Microsome. The settings on record: rhesus monkey.
The subject of data set [7] is Liver microsomes. Put plainly: Stability in human liver microsomes. It counts as ADME, Microsome.
Data set [8] is described as follows: Stability in rat hepatocytes. It counts as ADME, cell-based, Hepatocyte.
A short description of data set [9]: Stability in monkey hepatocytes. The class given is ADME, cell-based, Macaca mulatta, Hepatocyte. The settings on record: rhesus monkey.
The nature of data set [10]: Stability in human hepatocytes. The class given is ADME, cell-based, Hepatocyte.
Data set [11] has as its system Mus musculus. Put plainly: Effect on complete Freund's adjuvant-induced hypersensitivity in mouse at 6 mg/kg, po. The class given is functional, organism-based. Set-up: dose 6 mg/kg. The essentials:
(§2)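 Humanized B1 knock-in mice and wild-type mice, 8-13 weeks old. Injected intraplantar with 30 µL of 50% CFA; 24 h later tested for von Frey tactile threshold (Dixon up-down). Then dosed po at 6, 20 or 60 mg/kg or vehicle (0.5% methylcellulose with 10 mg/mL malic acid, pH 4, 10 mL/kg). Paw withdrawal threshold read at 60 min. Two-way repeated-measures ANOVA with Tukey test.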

In data set [12] the test system is Mus musculus. Put plainly: Effect on complete Freund's adjuvant-induced hypersensitivity in mouse at 20 mg/kg, po. It counts as functional, organism-based. Details: dose 20 mg/kg. The essentials: as §2
Data set [13] concerns Mus musculus. Put plainly: Effect on complete Freund's adjuvant-induced hypersensitivity in mouse at 60 mg/kg, po. The class given is functional, organism-based. Set-up: dose 60 mg/kg. The essentials: as §2
In data set [14] the target is T2, B1 bradykinin receptor (Homo sapiens) (UniProt P46663).
T2 sequence (whole entry): T1 sequence (P46663 whole entry)
Put plainly: Reversal of complete Freund's adjuvant-induced hyperalgesia in orally dosed hB1 knock-in-mouse. The class given is functional, organism-based. The procedure, abridged: as §2

Data set [15] is described as follows: Oral bioavailability in Sprague-Dawley rat at 10 mg/kg, po and 2 mg/kg, iv. The class given is ADME, organism-based. The note with it: in vivo. The procedure, abridged:
(§3)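 Sprague-Dawley rats, n = 3, dosed orally at 10 mg/kg and iv at 2 mg/kg. F% from oral versus iv exposure; half-life in hours, clearance in mL/min/kg.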

A short description of data set [16]: Half life in Sprague-Dawley rat at 10 mg/kg, po and 2 mg/kg, iv. The class given is ADME, organism-based. The note with it: in vivo. The procedure, abridged:
as §3

Data set [17] is described as follows: Clearance in Sprague-Dawley rat at 10 mg/kg, po and 2 mg/kg, iv. It counts as ADME, organism-based. The note with it: in vivo. The essentials: as §3
The nature of data set [18]: Oral bioavailability in Mongrel dog at 3 mg/kg, po and 1 mg/kg, iv. The class given is ADME, organism-based, Canis lupus familiaris. The settings on record: in vivo. The procedure, abridged: (§4)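 Mongrel dogs, n = 2, dosed orally at 3 mg/kg and iv at 1 mg/kg. F%, half-life in hours, clearance in mL/min/kg.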
Data set [19] in a line: Half life in Mongrel dog at 3 mg/kg, po and 1 mg/kg, iv. It counts as ADME, organism-based, Canis lupus familiaris. The note with it: in vivo. The essentials:
as §4

Data set [20] is described as follows: Clearance in Mongrel dog at 3 mg/kg, po and 1 mg/kg, iv. The class given is ADME, organism-based, Canis lupus familiaris. The settings on record: in vivo. The procedure, abridged: as §4
A short description of data set [21]: Oral bioavailability in rhesus monkey at 3 mg/kg, po and 1 mg/kg, iv. The settings on record: in vivo. It counts as ADME, organism-based, Macaca mulatta. The essentials: (§5)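 Rhesus monkeys, n = 2, dosed orally at 3 mg/kg and iv at 1 mg/kg. F%, half-life in hours, clearance in mL/min/kg.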
The nature of data set [22]: Half life in rhesus monkey at 3 mg/kg, po and 1 mg/kg, iv. The class given is ADME, organism-based, Macaca mulatta. The settings on record: in vivo. The procedure, abridged:
as §5

The nature of data set [23]: Clearance in rhesus monkey at 3 mg/kg, po and 1 mg/kg, iv. It counts as ADME, organism-based, Macaca mulatta. The settings on record: in vivo. The procedure, abridged:
as §5

Data set [24] can be described thus: Ratio of drug level in brain against plasma in African green monkey at 2 mg/kg, iv. The settings on record: read-out: BPR.
The test system of data set [25] is LLC-PK1. Put plainly: Ratio of transport from basolateral to apical over apical to basolateral in LLC-PK1 cells expressing human MDR1. It counts as ADME, cell-based, Sus scrofa. The settings on record: pig. The essentials:
(§6)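 LLC-PK1 cells expressing human MDR1, grown in M199 with 10% FBS on 96-well filters and used on day 4. Equilibrated 30 min in HBSS with 1 mM HEPES, then test compound at 5 µM. 1 µM verapamil served as P-gp substrate control. Transport in both directions measured in triplicate by LC/MS/MS or scintillation.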

Data set [26] concerns LLC-PK1. Put plainly: (§7) Apparent permeability in LLC-PK1 cells expressing human MDR1. The class given is ADME, cell-based, Sus scrofa. The note with it: pig, llc-pk1. The essentials:
as §6

The next data set relates to human MDR1 (P-gp). The description is as §7. It counts as ADME, cell-based, Sus scrofa. The note with it: pig, LLC-PK1. The essentials: as §6
The target of data set [27] is T1, B1 bradykinin receptor. Put plainly: Displacement of [3H]des-Arg10 Leu9 kallidin from human bradykinin B1 receptor expressed in CHO cells. It counts as cell-based. The procedure, abridged: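 Membranes from CHO cells stably expressing human B1, used at 0.2 mg/mL protein in pH 7.4 HEPES/NaCl/KCl buffer with 100 nM enalaprilat, 140 µg/mL bacitracin and 0.1% BSA. Radioligand 0.2 nM [3H]des-arg10 leu9 kallidin, 2% DMSO final, incubated 60 min at 22 °C, then filtered and counted. Nonspecific binding defined with 1 µM des-arg10 kallidin. Ki values, at least two experiments averaged.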
Background: In a radioligand displacement assay an active substance lowers the binding of a labelled ligand.

“And” between values parts separate entries of the source, which are not always exact repeats. Equal entries are not always repeated. The source made the active and inactive calls.

Usually ED50 stands for the midpoint of the dose-response relation. By bioavailability is commonly meant dose-corrected exposure relative to a reference, in per cent. The term half-life denotes the time needed for the level to fall by half in the phase considered. For `COC(=O)c1c(Cl)cccc1-c1ccc([C@@H](C)NC(=O)C2(NC(=O)C(F)(F)F)CC2)c(F)c1` [MK0686], the AD90 with Rhesus monkey turned out to be 0.047 mg/kg. Also, the concentration at 1 h was 1 µM at B1 bradykinin receptor [1], 3.5 µM on B1 bradykinin receptor [2] and 5 µM on B1 bradykinin receptor [3]. For the same compound, the Stability result (in the data set with Liver microsomes [4]; in [5]; in [6]; in the data set on Liver microsomes [7]; in [8]; in data set [9]) was “Stable” throughout. Besides, the Stability entry in data set [10] is given as “Stable”. In addition, the outcome in the data set on Mus musculus [11], in the data set with Mus musculus [12] and in the data set on Mus musculus [13] was inactive. Also, the median effective dose (ED50) in data set [14] is 9.76 mg/kg. The bioavailability in data set [15] was 34%; in data set [18], 33%; in data set [21], 31%. Further, the half-life is 0.4 h in [16], 1.8 h in [19] and 1.7 h in data set [22]. Also, the clearance in data set [17] came out at 40 mL/min/kg; in data set [20], 9 mL/min/kg; in [23], 13 mL/min/kg. Besides, the Kp in data set [24] was found to be 0.4.

One may read the Papp as a coefficient for how fast a substance crosses the barrier. Broadly, the Ki is a dissociation constant, usually derived from enzyme kinetics or from competition with a known ligand. Regarding `COC(=O)c1c(F)cccc1-c1ccc([C@@H](C)NC(=O)C2(NC(=O)C(F)(F)C(F)(F)F)CC2)c(F)c1`, the Ratio in the data set with LLC-PK1 [25] is 1.4 and 3.7. Also, the results for the Papp in the data set on LLC-PK1 [26] and in the data set with human MDR1 (P-gp) were 28 ×10⁻⁶ cm/s and 31 ×10⁻⁶ cm/s, respectively. Also, in data set [15], the bioavailability is 44%. For the same compound, the half-life in data set [16] is 0.34 h. Further, in data set [17], the clearance was 27 mL/min/kg. In addition, the Ki on B1 bradykinin receptor [27] was 1.6 nM and 0.68 nM.
